# The full list was thinned out, with hits kept by preference.
# Ecoli WT expand – growth inhibitors of E. coli BW25113 wild type; OD600 absorbance; growth inhibition, % at 100 µM; hit rate 0.15% among 98,000; AID 710;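 active means growth inhibition above about 50% at one test dose, limit read from the data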;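 further: growth measured after 20 h incubation at 37 °C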
# MMP13 inh – blocks human MMP13 activity; MMP-13 fTHP FRET cleavage, Mca fluorescence; inhibition, % at 4 µM; hit rate 0.07% among 65,000; AID 570;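 active means inhibition above the mean of compound-free control plate wells plus 3 SD, cut at about 14% in these data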;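 further: 0% = DMSO wells and 100% = wells with reference MMP-13 inhibitor after basal subtraction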
# HePTP inh – blocks human HePTP tyrosine phosphatase. P35236. recombinant HePTP phosphatase activity, OD absorbance. inhibition, % at 20 µM. hit rate 0.64% among 110,000. AID 521; in the data active means inhibition above about 50%;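 further: plate controls were vehicle for no effect and reference inhibitor for full effect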
# Target sequence (P35236 whole entry, looked up): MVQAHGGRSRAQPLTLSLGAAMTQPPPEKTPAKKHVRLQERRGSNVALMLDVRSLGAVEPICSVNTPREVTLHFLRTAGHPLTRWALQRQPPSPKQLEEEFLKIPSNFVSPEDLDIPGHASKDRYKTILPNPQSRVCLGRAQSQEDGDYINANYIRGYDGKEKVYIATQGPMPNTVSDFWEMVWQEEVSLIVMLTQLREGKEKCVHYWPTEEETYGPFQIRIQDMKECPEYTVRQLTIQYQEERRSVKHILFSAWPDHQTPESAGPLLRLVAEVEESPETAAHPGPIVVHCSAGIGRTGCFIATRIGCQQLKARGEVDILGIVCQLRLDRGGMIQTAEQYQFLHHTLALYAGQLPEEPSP
# Ec RNAP inh – Escherichia coli RNA polymerase inhibition. E. coli RNA polymerase, fluorescence transcription assay. inhibition, %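 (tested at 10 µM)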. AID 559. hit rate 0.2% among 62,000. P0A8V2; in the data active means inhibition above about 20%;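 further: 0% = enzyme without compound and 100% = no enzyme blank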
# AP complement – alternative pathway complement inhibition, orthogonal assay; Human serum alternative complement pathway, LPS-coated ELISA, C3 deposition; tested in compound mixtures; inhibition, % at 5 µM; hit rate 0.08% among 62,000;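 active means inhibition above 30% in each of the two pooled mixtures holding the compound, so the lower value exceeds 30%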;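 further: 0% = serum in Mg-EGTA without compound and 100% = EDTA serum blank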
#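 Test system: human serum alternative complement pathway, C3 deposition on LPS-coated wells; also added: Plate-bound LPS; doses: 5 µM per compound in ten-compound mixtures; schedule: 1 h at 37 °C; detection: Anti-C3 ELISA, OD 450 nm; evaluation: percent inhibition of C3 deposition onto LPS; repeats: two pool placements per compound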
# tolC growth inh – blocks growth of E. coli BW25113 tolC mutant | OD615 | growth inhibition, % at 10 µM (by protocol) | hit rate 2.2% among 65,000;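 active means growth inhibition at or above a cutoff equal to the mean over every tested compound plus 3 SD, cut at about 60% in these data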;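 further: growth measured after 20 h incubation at 37 °C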
#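 Material: E. coli BW25113 ΔtolC::kan, tolC deletion mutant strain. Measure: percent growth inhibition. Schedule: 37 °C, 20 h exposure. Doses: single-point testing at 10 µM. Signal: A615 absorbance measurement. Buffer or medium: kanamycin-containing LB broth (50 µg/mL).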
# * = called active by the depositor; . = no result given; ! = not confirmed by another sample.
SMILES,Ecoli WT expand,MMP13 inh,HePTP inh,Ec RNAP inh,AP complement,tolC growth inh
O=C1CCCc2nc3nc4ccccc4n3cc21,46.0,-2.9,15.1,7.6,9.3,92.9*
O=C(CC(=O)c1cc(Cl)ccc1O)c1ccccc1,18.0,0.4,8.2,-1.9,22.0,96.6*
O=c1[nH]c(=O)n(-c2cccc(Br)c2)c(O)c1/C=C1\C=Nc2ccccc21,.,.,-8.6,.,.,.
COc1ccc(-n2cnc3c(sc4nccc(N(C)C)c43)c2=O)cc1,0.0,5.3,105.1*!,5.4,8.9,-2.4
O=C(Nc1ccccc1N1CCCCC1)c1ccccc1F,2.0,1.1,5.3,2.7,-4.1,87.7*
Cc1cc(Cl)ccc1OCC(=O)Nc1ccccc1N1CCOCC1,-19.0,2.5,2.9,-0.4,6.5,86.2*
CC(C)c1ccc(/C=C/C(=O)N2CCN(c3ccc([N+](=O)[O-])cc3)CC2)cc1,.,.,3.1,.,.,.
CN(C)c1nc(C(=O)Nc2ccccc2)nc(N(C)C)n1,-3.0,-0.2,.,.,.,9.1
COc1ccc(N2CCN(Cc3nc(N)nc(Nc4ccc(C)c(Cl)c4)n3)CC2)cc1,1.0,3.4,5.1,6.8,1.2,32.2
CC(C)Oc1ccc(C2CC(=O)NC3=C2C(=O)CCC3)cc1 (stereo unspecified),-2.0,-0.2,4.3,22.5*,8.1,-13.5
Cc1ccccc1N(C=O)C(=O)C1C(C)C2C=CC1C21CC1 (stereo unspecified),.,.,104.7*,.,.,.
O=C(NNC(=O)c1cccnc1)Nc1ccc(Cl)c(Cl)c1,2.0,.,.,.,.,.
COc1cc(-c2nnc3ccc(C(F)(F)F)cn23)ccc1Oc1ccc([N+](=O)[O-])cc1,.,.,101.7*,.,.,.
C#CCOc1c(Br)cc(C2C(C(=O)OC)=C(C)NC3=C2C(=O)c2ccccc23)cc1OC (stereo unspecified),.,.,0.9,.,.,.
O=C(Oc1ccc2ccccc2c1Cl)N1CCCC1,12.0,-0.8,-8.0,-8.9,-8.0,60.9*
CCn1cc(C(=O)OC(C)C(=O)Nc2c(C)n(C)n(-c3ccccc3)c2=O)c(=O)c2ccc(C)nc21 (stereo unspecified),26.0,4.3,9.0,-8.5,17.3,98.8*
COc1ccccc1C1CC(c2ccc(Cl)cc2)Nc2ncnn21 (stereo unspecified),10.0,5.1,4.4,-3.8,10.1,60.4*
Oc1ccc(CN2CCc3ccccc3C2)c2cccnc12,62.0*,.,.,.,.,.
CN(Cc1ccccc1)c1nc2c(c(=O)n(C)c(=O)n2C)n1CCCc1ccccc1,-16.0,2.7,-2.4,7.9,3.8,100.0*
Cc1c(NC(=O)Nc2ccc(Cl)c(Cl)c2)c(=O)n(-c2ccccc2)n1C,13.0,-2.8,3.9,.,3.0,100.0*
CCOCCn1c(CN(Cc2ccccc2)Cc2ccccc2)nc2c1c(=O)n(C)c(=O)n2C,-17.0,-0.7,0.3,3.6,-7.4,68.0*
CN1CCN(Cc2c(O)ccc3c(=O)c(-c4ccc(Cl)cc4Cl)coc23)CC1,.,.,-15.1,.,.,.
COc1cccc(/C=N/N2CCN(Cc3cccc4ccccc34)CC2)c1OC,.,.,0.7,.,.,.
O=C1CC(c2ccccc2)CC2=C1C(c1c(F)cccc1Cl)Nc1ccccc1N2 (stereo unspecified),.,.,-2.9,.,.,.
COc1ccc(/C=C/C(=O)NC(C)Cc2ccccc2)cc1OC (stereo unspecified),.,.,-12.8,.,.,.
SMILES,Ecoli WT expand,MMP13 inh,HePTP inh,Ec RNAP inh,AP complement,tolC growth inh
O=C(NNC(=S)NC(=O)c1cccnc1)c1ccc(Cl)cc1,74.0*,.,.,.,.,.
O=C(NC(=S)Nc1cc([N+](=O)[O-])cc(Cl)c1O)c1cccnc1,.,.,102.6*,.,.,.
O=C(c1ccc(COc2ccc(Cl)cc2)o1)N1CCN(Cc2ccc3c(c2)OCO3)CC1,-19.0,4.2,14.2,2.9,10.1,95.7*
COC(=O)c1ccc(/C(O)=C(\C#N)c2nc3ccccc3s2)cc1,-6.0,1.6,-12.2,8.7,-5.9,64.6*
CCOC(=O)C(=CNc1ccc(F)c(F)c1O)C(=O)OCC,.,.,-1.9,.,.,.
CCc1ccc2[nH]c(=O)c(C(c3nnnn3CCOC)N3CCN(c4ccc(F)cc4)CC3)cc2c1 (stereo unspecified),0.0,2.3,6.9,7.2,-3.7,77.9*
O=C(Oc1ccc(Cl)c2ccccc12)N1CCCCC1,2.0,.,.,.,.,.
COC(=O)c1c(N)sc(C(=O)Nc2ccc(C)cc2C)c1C,.,.,-7.6,.,.,.
CCc1ccc2[nH]c(=O)c(C(c3nnnn3CCOC)N3CCN(c4ccccc4)CC3)cc2c1 (stereo unspecified),-12.0,-2.0,4.3,6.2,15.0,12.7
COc1ccc(C(=O)Nc2ccc(S(=O)(=O)N3CCCCC3C)cc2)c(OC)c1OC (stereo unspecified),-12.0,-0.4,-3.2,3.5,5.6,66.0*
C=CCn1c(O)c(C2=c3ccccc3=NC2=O)sc1=Nc1ccc(O)cc1,.,6.6,5.8,3.8,13.8,100.0*
CC(=O)NS(=O)(=O)c1ccc(NC(=O)c2ccc([N+](=O)[O-])cc2[N+](=O)[O-])cc1,.,.,69.8*,.,.,.
O=C(NC(=S)Nc1ccc2oc(-c3ccc(Cl)cc3)nc2c1)c1ccccc1,.,.,-0.4,.,.,.
COc1ccc(CN=Cc2c(O)n(-c3ccccc3F)c(=O)[nH]c2=O)cc1,.,.,7.9,.,.,.
CCN(CC)c1ccc(C(=O)n2cnc3ccccc32)cc1,-6.0,-0.1,5.8,4.1,7.7,77.9*
COc1ccc(C(=O)NCCc2cccc(Cl)c2)cc1OC,.,.,-10.7,.,.,.
O=C(Nc1cccc(F)c1)C1CCCN1S(=O)(=O)c1cccc2cccnc12 (stereo unspecified),3.0,1.7,2.3,5.4,4.2,-8.7
O=S(=O)(Nc1ccc(Cl)cn1)c1ccc2ccccc2c1,.,.,0.7,.,.,.
O=C(NC(=S)Nc1ccc2oc(-c3ccccc3)nc2c1)c1ccccc1,.,.,102.9*,.,.,.
O=C(NNc1ccc([N+](=O)[O-])cc1)c1ccc(Cl)cc1Cl,.,.,-1.5,.,.,.
CCOc1cc(/C=C2/C(=O)NC(=O)N(c3ccccc3)C2=O)cc(Br)c1O,.,.,5.1,.,.,.
O=C(Nc1ccccc1F)c1ccccc1F,.,.,15.2,.,.,.
N#Cc1nc(-c2ccc(OCc3ccccc3Cl)cc2)oc1NCCCn1ccnc1,11.0,-7.3,2.8,7.3,7.6,99.7*
CC(C)(C)c1cc(N)c(O)c(C(C)(C)C)c1,.,.,2.8,.,.,.
CCOc1ccc(C2/C(=C(\O)c3ccc(Cl)cc3)C(=O)C(=O)N2CCCn2ccnc2)cc1 (stereo unspecified),.,.,-14.1,.,.,.
O=C(c1ccc(N2CCN(C(=O)c3ccccc3Br)CC2)cc1)c1cccc(F)c1,.,.,102.2*,.,.,.
OCCn1c(-c2ccc3c(c2)OCO3)csc1=Nc1ccccc1,9.0,2.3,12.1,9.2,11.4,75.7*
Cn1ncc2c(Nc3ccc4ccccc4c3)ncnc21,-8.0,4.8,3.5,21.1*,2.5,8.0
O=C1OC(c2ccc(Cl)cc2)=C/C1=C\c1ccco1,.,.,50.8*,.,.,.
COc1ccc(/C=C/C(=O)Nc2ccc(OC)c(OC)c2)cc1OC,.,.,-4.4,.,.,.

# Compound activity as filed in PubChem BioAssay.
